# Assay results taken from paper PMC10233671 (ACS Omega, 2023).
# What was measured:
# mitochondrial complex I = mitochondrial complex I (Bos taurus, UniProt P03887+P17694+P42026); test: Bos taurus complex I activity assay; type: biochemical; details: 10 μM, SMPs
# Summary of the method: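 Complex I from bovine heart sub-mitochondrial particles, prepared at 4 °C from isolated mitochondria and cleared at 16,000g. In a 96-well plate, SMPs were mixed with 10 μM test compound or positive control (rotenone, antimycin A or KCN). The reaction was started by injecting 200 μM NADH. NADH oxidation was followed at 340 nm for 8 min.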
# Msmeg CIII2CIV2 = Msmeg CIII2CIV2 (Mycolicibacterium smegmatis, UniProt A0R052+I7GD61); test: Oxygen consumption assay with purified CIII2CIV2; type: biochemical, Mycobacterium smegmatis
# [1] = biological target: T1, mitochondrial CIII2 (cytochrome bc1) (Candida albicans, UniProt P0C8L0); test: C. albicans complex III activity assay; type: biochemical; details: 10 and 1 μM
# T1 sequence (P0C8L0 1-387): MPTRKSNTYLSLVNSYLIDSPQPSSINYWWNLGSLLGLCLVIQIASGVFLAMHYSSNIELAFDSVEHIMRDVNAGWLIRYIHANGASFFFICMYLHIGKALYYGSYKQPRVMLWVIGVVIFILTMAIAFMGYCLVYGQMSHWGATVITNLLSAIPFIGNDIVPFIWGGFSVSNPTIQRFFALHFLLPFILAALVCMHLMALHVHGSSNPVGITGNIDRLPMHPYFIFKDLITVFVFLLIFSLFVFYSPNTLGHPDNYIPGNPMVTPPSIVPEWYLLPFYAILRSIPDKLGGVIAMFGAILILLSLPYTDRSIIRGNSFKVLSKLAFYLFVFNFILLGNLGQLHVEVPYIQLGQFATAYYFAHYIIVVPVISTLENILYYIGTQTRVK
# [2] = biological target: bovine mitochondrial cytochrome bc1 (complex III) (Bos taurus, UniProt P00157); test: Oxygen consumption assay with bovine heart sub-mitochondrial particles; type: biochemical
# [3] = tested on: viable mycobacteria in the sputum; details: phase 2a multiple-dose trial; cited from earlier work
# [4] = cited from earlier work
# Mtb H37Rv = details: reported value; cited from earlier work
# mitochondrial complex I, sequence (P03887 whole entry): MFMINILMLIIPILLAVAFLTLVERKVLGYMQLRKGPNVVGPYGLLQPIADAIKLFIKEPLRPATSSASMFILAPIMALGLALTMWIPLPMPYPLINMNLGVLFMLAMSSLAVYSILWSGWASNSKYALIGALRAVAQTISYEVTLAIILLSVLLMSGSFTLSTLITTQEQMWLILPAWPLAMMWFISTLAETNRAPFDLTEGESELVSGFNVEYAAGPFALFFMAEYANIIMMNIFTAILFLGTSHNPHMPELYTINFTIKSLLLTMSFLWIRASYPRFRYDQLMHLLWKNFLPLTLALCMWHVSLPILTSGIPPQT
# mitochondrial complex I, sequence (P42026 38-216): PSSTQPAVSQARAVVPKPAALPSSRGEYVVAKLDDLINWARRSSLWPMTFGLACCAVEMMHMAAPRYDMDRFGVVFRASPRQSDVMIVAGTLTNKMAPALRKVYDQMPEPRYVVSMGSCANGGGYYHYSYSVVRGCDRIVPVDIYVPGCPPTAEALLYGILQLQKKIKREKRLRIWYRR
# mitochondrial complex I, sequence (P17694 34-463): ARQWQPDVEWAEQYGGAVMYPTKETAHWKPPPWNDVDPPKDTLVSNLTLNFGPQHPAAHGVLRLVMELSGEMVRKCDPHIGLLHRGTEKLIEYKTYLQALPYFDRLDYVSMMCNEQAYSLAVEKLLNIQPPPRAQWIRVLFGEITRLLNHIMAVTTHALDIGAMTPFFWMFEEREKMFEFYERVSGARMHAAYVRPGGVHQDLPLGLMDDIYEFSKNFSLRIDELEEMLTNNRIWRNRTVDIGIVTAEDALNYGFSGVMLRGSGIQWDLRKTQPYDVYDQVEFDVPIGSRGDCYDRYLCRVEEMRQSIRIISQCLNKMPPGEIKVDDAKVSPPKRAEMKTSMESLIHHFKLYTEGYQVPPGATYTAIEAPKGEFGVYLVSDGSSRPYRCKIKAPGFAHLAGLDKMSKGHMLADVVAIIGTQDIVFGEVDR
compound,measurement,setting,value
CCc1nc2ccc(Cl)cn2c1C(=O)NCc1ccc(N2CCC(c3ccc(OC(F)(F)F)cc3)CC2)cc1 [Compound Q203],inhibition of / binding to mitochondrial complex I,mitochondrial complex I,do not inhibit
same,IC50,Msmeg CIII2CIV2,99 ± 32 nM
same,inhibition of purified C. albicans CIII2,[1],No inhibition was observed
same,activity against bovine mitochondrial cytochrome bc1,[2],did not show activity
same,inhibition in SMPs,[2]; 1 μM,no inhibition was detected
same,inhibition in SMPs,[2]; 10 μM,some inhibition
same,inhibition at 10 µM,[2]; read-out: inhibition of complex III in SMPs,80%
same,early bactericidal activity,[3],dose-dependent reduction in the load of viable mycobacteria in the sputum
same,half-life,[4],13.38 ± 9.4704 days
same,MIC50,Mtb H37Rv,2.7 nM
